Test results reported in ChEMBL document CHEMBL1137764, “Design, synthesis, antibacterial activity and physicochemical parameters of novel N-4-piperazinyl derivatives of norfloxacin” (Bioorg Med Chem, 2009).
Converted amounts (≈) assume the structure as drawn.

Legend:
Staphylococcus aureus [1] = assay: Antimicrobial activity against Staphylococcus aureus at 4 ug/ml after 24 hrs by agar diffusion technique; format: functional; conditions: read-out: DIZ
Outline: (§1)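 Strains came from a university microbiology department. Inocula were 10⁶ CFU/mL. Mueller-Hinton agar was seeded with culture, poured 3–4 mm thick, and 10 mm cups were bored. Compounds were dissolved in DMF (10 mg/mL stock), diluted, and the solution was placed in the cups. Plates were incubated at 37 °C overnight. Inhibition zone diameter (mm) was read at 24 h.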

Klebsiella pneumoniae [2] = assay: Antimicrobial activity against Klebsiella pneumoniae at 128 ug/ml after 24 hrs by agar diffusion technique; format: functional; conditions: read-out: DIZ; outline: as §1
Pseudomonas aeruginosa [3] = assay: Antimicrobial activity against Pseudomonas aeruginosa at 16 ug/ml after 24 hrs by agar diffusion technique; format: functional; conditions: read-out: DIZ; outline: as §1
Pseudomonas aeruginosa [4] = assay: Antimicrobial activity against Pseudomonas aeruginosa after 24 hrs by agar diffusion technique; format: functional; conditions: for MIC: Pseudomonas aeruginosa, 24 h
Outline: (§2)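 Agar cup diffusion on Mueller-Hinton agar seeded from 10⁶ CFU/mL suspensions, with 10 mm cups in a 3–4 mm layer. Compounds were in DMF (10 mg/mL stock) at several concentrations. Plates were incubated at 37 °C and zones measured after 24 h. MIC was taken as the intercept of the plot of log concentration against inhibition zone diameter.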

Klebsiella pneumoniae [5] = assay: Antimicrobial activity against Klebsiella pneumoniae after 24 hrs by agar diffusion technique; format: functional; conditions: for MIC: Klebsiella pneumoniae, 24 h; outline: as §2
Staphylococcus aureus [6] = assay: Antimicrobial activity against Staphylococcus aureus after 24 hrs by agar diffusion technique; format: functional; conditions: for MIC: Staphylococcus aureus, 24 h; outline: as §2
Staphylococcus aureus [7] = assay: Antimicrobial activity against Staphylococcus aureus at 128 ug/ml after 24 hrs by agar diffusion technique; format: functional; conditions: read-out: DIZ; outline: as §1
Klebsiella pneumoniae [8] = assay: Antimicrobial activity against Klebsiella pneumoniae at 4 ug/ml after 24 hrs by agar diffusion technique; format: functional; conditions: read-out: DIZ; outline: as §1
Staphylococcus aureus [9] = assay: Antimicrobial activity against Staphylococcus aureus at 16 ug/ml after 24 hrs by agar diffusion technique; format: functional; conditions: read-out: DIZ; outline: as §1
[10] = Octanol-phosphate buffer partition coefficient, log D at pH 7.4 by spectrophotometry; format: physicochemical
Outline: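 Shake-flask method. A 0.2 mg/mL stock was diluted into pH 7.4 phosphate buffer and mixed with an equal volume of n-octanol, phases mutually presaturated and protected from light. Samples were vortexed 3 min, then shaken 5 h at 25 °C. Both phases were assayed by UV at 270–280 nm. D is the molar concentration ratio, octanol to aqueous.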

Pseudomonas aeruginosa [11] = assay: Antimicrobial activity against Pseudomonas aeruginosa at 4 ug/ml after 24 hrs by agar diffusion technique; format: functional; conditions: read-out: DIZ; outline: as §1
Escherichia coli [12] = assay: Antimicrobial activity against Escherichia coli at 64 ug/ml after 24 hrs by agar diffusion technique; format: functional; conditions: read-out: DIZ; outline: as §1
Staphylococcus aureus [13] = assay: Antimicrobial activity against Staphylococcus aureus at 512 ug/ml after 24 hrs by agar diffusion technique; format: functional; conditions: read-out: DIZ; outline: as §1
Escherichia coli [14] = assay: Antimicrobial activity against Escherichia coli at 16 ug/ml after 24 hrs by agar diffusion technique; format: functional; conditions: read-out: DIZ; outline: as §1
Staphylococcus aureus [15] = assay: Antimicrobial activity against Staphylococcus aureus at 64 ug/ml after 24 hrs by agar diffusion technique; format: functional; conditions: read-out: DIZ; outline: as §1
Pseudomonas aeruginosa [16] = assay: Antimicrobial activity against Pseudomonas aeruginosa at 512 ug/ml after 24 hrs by agar diffusion technique; format: functional; conditions: read-out: DIZ; outline: as §1
Pseudomonas aeruginosa [17] = assay: Antimicrobial activity against Pseudomonas aeruginosa at 64 ug/ml after 24 hrs by agar diffusion technique; format: functional; conditions: read-out: DIZ; outline: as §1
Escherichia coli [18] = assay: Antimicrobial activity against Escherichia coli after 24 hrs by agar diffusion technique; format: functional; conditions: for MIC: Escherichia coli, 24 h; outline: as §2
Klebsiella pneumoniae [19] = assay: Antimicrobial activity against Klebsiella pneumoniae at 64 ug/ml after 24 hrs by agar diffusion technique; format: functional; conditions: read-out: DIZ; outline: as §1
Escherichia coli [20] = assay: Antimicrobial activity against Escherichia coli at 4 ug/ml after 24 hrs by agar diffusion technique; format: functional; conditions: read-out: DIZ; outline: as §1
Klebsiella pneumoniae [21] = assay: Antimicrobial activity against Klebsiella pneumoniae at 512 ug/ml after 24 hrs by agar diffusion technique; format: functional; conditions: read-out: DIZ; outline: as §1
Klebsiella pneumoniae [22] = assay: Antimicrobial activity against Klebsiella pneumoniae at 16 ug/ml after 24 hrs by agar diffusion technique; format: functional; conditions: read-out: DIZ; outline: as §1
Escherichia coli [23] = assay: Antimicrobial activity against Escherichia coli at 128 ug/ml after 24 hrs by agar diffusion technique; format: functional; conditions: read-out: DIZ; outline: as §1
Escherichia coli [24] = assay: Antimicrobial activity against Escherichia coli at 512 ug/ml after 24 hrs by agar diffusion technique; format: functional; conditions: read-out: DIZ; outline: as §1
Pseudomonas aeruginosa [25] = assay: Antimicrobial activity against Pseudomonas aeruginosa at 128 ug/ml after 24 hrs by agar diffusion technique; format: functional; conditions: read-out: DIZ; outline: as §1

Row | SMILES | zone of inhibition at 4 µg/mL (Staphylococcus aureus [1]) | zone of inhibition at 128 µg/mL (Klebsiella pneumoniae [2]) | zone of inhibition at 16 µg/mL (Pseudomonas aeruginosa [3]) | logMIC (Pseudomonas aeruginosa [4]) | MIC (Pseudomonas aeruginosa [4]) | logMIC (Klebsiella pneumoniae [5]) | MIC (Klebsiella pneumoniae [5]) | logMIC (Staphylococcus aureus [6]) | MIC (Staphylococcus aureus [6]) | zone of inhibition at 128 µg/mL (Staphylococcus aureus [7]) | zone of inhibition at 4 µg/mL (Klebsiella pneumoniae [8]) | zone of inhibition at 16 µg/mL (Staphylococcus aureus [9]) | logD [10] | zone of inhibition at 4 µg/mL (Pseudomonas aeruginosa [11]) | zone of inhibition at 64 µg/mL (Escherichia coli [12]) | zone of inhibition at 512 µg/mL (Staphylococcus aureus [13]) | zone of inhibition at 16 µg/mL (Escherichia coli [14]) | zone of inhibition at 64 µg/mL (Staphylococcus aureus [15]) | zone of inhibition at 512 µg/mL (Pseudomonas aeruginosa [16]) | zone of inhibition at 64 µg/mL (Pseudomonas aeruginosa [17]) | also measured
1 | CCn1cc(C(=O)O)c(=O)c2cc(F)c(N3CCN(CN4C(=O)c5cccc6cccc(c56)C4=O)CC3)cc21 | 0 mm | 8 mm | 0 mm | 2.11 | 128 µg/mL (≈ 242 µM) | 1.81 | 64 µg/mL (≈ 121 µM) | 2.11 | 128 µg/mL (≈ 242 µM) | 0 mm | 0 mm | 0 mm | -0.9 | 0 mm | 0 mm | 15 mm | 0 mm | 0 mm | 10 mm | 0 mm | logMIC (Escherichia coli [18]): 2.11; MIC (Escherichia coli [18]): 128 µg/mL (≈ 242 µM); zone of inhibition at 64 µg/mL (Klebsiella pneumoniae [19]): 0 mm; zone of inhibition at 4 µg/mL (Escherichia coli [20]): 0 mm; zone of inhibition at 512 µg/mL (Klebsiella pneumoniae [21]): 9 mm; zone of inhibition at 16 µg/mL (Klebsiella pneumoniae [22]): 0 mm; zone of inhibition at 128 µg/mL (Escherichia coli [23]): 0 mm; zone of inhibition at 512 µg/mL (Escherichia coli [24]): 13 mm; zone of inhibition at 128 µg/mL (Pseudomonas aeruginosa [25]): 0 mm
2 | CCn1cc(C(=O)O)c(=O)c2cc(F)c(N3CCN(CN4C(=O)CCC4=O)CC3)cc21 | 0 mm | 22 mm | 9 mm | 0.7 | 5 µg/mL (≈ 11.6 µM) | 2.11 | 128 µg/mL (≈ 297 µM) | 0.6 | 4 µg/mL (≈ 9.29 µM) | 13 mm | 8 mm | 4 mm | -0.8 | 0 mm | 0 mm | 22 mm | 0 mm | 12 mm | 27 mm | 13 mm | logMIC (Escherichia coli [18]): 0; MIC (Escherichia coli [18]): < 1 µg/mL; zone of inhibition at 64 µg/mL (Klebsiella pneumoniae [19]): 20 mm; zone of inhibition at 4 µg/mL (Escherichia coli [20]): 0 mm; zone of inhibition at 512 µg/mL (Klebsiella pneumoniae [21]): 31 mm; zone of inhibition at 16 µg/mL (Klebsiella pneumoniae [22]): 15 mm; zone of inhibition at 128 µg/mL (Escherichia coli [23]): 0 mm; zone of inhibition at 512 µg/mL (Escherichia coli [24]): 5 mm; zone of inhibition at 128 µg/mL (Pseudomonas aeruginosa [25]): 15 mm
3 | CCn1cc(C(=O)O)c(=O)c2cc(F)c(N3CCN(CN4N=C(C)CC4=O)CC3)cc21 | 0 mm | 6 mm | 3 mm | 0.95 | 9 µg/mL (≈ 21 µM) | 0.9 | 8 µg/mL (≈ 18.6 µM) | 1 | 10 µg/mL (≈ 23.3 µM) | 3 mm | 0 mm | 0 mm | -0.85 | 0 mm | 10 mm | 3 mm | 8 mm | 7 mm | 18 mm | 3 mm | logMIC (Escherichia coli [18]): 0; MIC (Escherichia coli [18]): < 1 µg/mL; zone of inhibition at 64 µg/mL (Klebsiella pneumoniae [19]): 3 mm; zone of inhibition at 4 µg/mL (Escherichia coli [20]): 8 mm; zone of inhibition at 512 µg/mL (Klebsiella pneumoniae [21]): 11 mm; zone of inhibition at 16 µg/mL (Klebsiella pneumoniae [22]): 2 mm; zone of inhibition at 128 µg/mL (Escherichia coli [23]): 10 mm; zone of inhibition at 512 µg/mL (Escherichia coli [24]): 10 mm; zone of inhibition at 128 µg/mL (Pseudomonas aeruginosa [25]): 7 mm
